From PubChem BioAssay
In the library only some 1.6% were active in any assay of this set; here they are far more common.
PKD1 inh: inhibitors of human PKD1 kinase, biochemical, fluorescence polarization; Serine/threonine-protein kinase D1 (Homo sapiens), Q15139; PKD1 kinase fluorescence polarization assay; inhibition, % (test concentration not listed); hit rate 0.056% among 200,000; AID 797, 2007
eIF4E 4G PPI: eIF4E–eIF4G protein interaction inhibitors, primary screen, biochemical, uHTS, TR-FRET, eIF4GI fragment. Eukaryotic translation initiation factor 4E (Mus musculus) + Eukaryotic translation …. TR-FRET eIF4E-eIF4GI(517-606) binding, 2 h. inhibition, % at 21.7 µM. hit rate 0.37% among 220,000. AID 782, 2007;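 active means inhibition above about 30%, limit read from the data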;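 further: 0% = full FRET control wells and 100% = background wells lacking eIF4GI fragment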
14-3-3 Bad PPI: inhibitors of 14-3-3 zeta/Bad binding, primary screen, biochemical, TR-FRET, bovine 14-3-3 zeta; AID 781, 2007; inhibition, % at 21.7 µM; TR-FRET 14-3-3zeta/Dy647-pBad peptide displacement, 1 h; hit rate 0.71% among 220,000;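 active means inhibition above about 70%, limit read from the data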;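 further: 0% = full 14-3-3 plus peptide FRET controls and 100% = background without 14-3-3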
EBV gp42 block: Epstein-Barr virus gp42 inhibitors, primary screen, biochemical, uHTS, fluorescence polarization; Glycoprotein 42 (Epstein-Barr virus (strain AG876)), Q1HVG2; Fluorescence polarization binding assay, mP read-out; inhibition, % (tested at 21.74 µM); hit rate 0.42% among 220,000; AID 1085, 2008
Target sequence (Q1HVG2 whole entry, looked up): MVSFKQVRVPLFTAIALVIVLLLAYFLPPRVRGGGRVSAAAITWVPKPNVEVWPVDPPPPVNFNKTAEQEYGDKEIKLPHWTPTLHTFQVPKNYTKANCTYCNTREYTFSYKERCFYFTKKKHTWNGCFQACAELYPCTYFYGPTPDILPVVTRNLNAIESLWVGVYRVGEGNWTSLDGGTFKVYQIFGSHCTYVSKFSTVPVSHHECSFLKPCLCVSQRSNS
RBBP9 inh: human RBBP9 inhibitors, primary screen, biochemical, fluorescence polarization, FP-Rh probe, HTS | recombinant RBBP9 | inhibition, % at 7.94 µM | hit rate 0.2% among 220,000 | AID 1515, 2009;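 active means inhibition above the campaign mean of all tested compounds plus 3 SD, cut at about 14% in these data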;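 further: plate controls were DMSO wells with RBBP9 for no effect and wells lacking RBBP9 protein for full effect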
Target sequence (O75884 whole entry, looked up): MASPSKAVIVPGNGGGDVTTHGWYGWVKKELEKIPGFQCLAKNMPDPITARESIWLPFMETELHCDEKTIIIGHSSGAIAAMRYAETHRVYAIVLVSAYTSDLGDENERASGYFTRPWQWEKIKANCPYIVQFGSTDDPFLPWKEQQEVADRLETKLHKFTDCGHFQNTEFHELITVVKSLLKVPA
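Test system: recombinant human RBBP9. Quantity: 2.5 µM RBBP9 dispensing solution, before mixing. Detection: FP readout at 525/598 nm. Reagent: Serine-hydrolase probe FP-Rh, 375 nM pre-mixing. Measure: % inhibition. Control set: DMSO-treated enzyme wells and wells lacking RBBP9. Buffer or medium: Tris-NaCl-Pluronic buffer, pH 8.0. Times: preincubation 30 min plus labeling 45 min at 25 °C.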
PKD FP artifact: fluorescence polarization interference in PKD1 assay, artefact control for PKD1 inhibitor project, biochemical, 140K library; shares compounds with PKD1 inh; PKD1 FP assay interference counter-screen; inhibition, % at 10 µM; 85 tested, under 10 active; AID 1315, 2008; call rule not given here
Numbers without * were called inactive; . = not tested or not shown; [ ] = another dose, or the depositor's remark. Unless noted, no stated cut-off is given here; in the data, active means inhibition above about 50%; inactive means the rest.

SMILES	PKD1 inh	eIF4E 4G PPI	14-3-3 Bad PPI	EBV gp42 block	RBBP9 inh	PKD FP artifact
CC(=O)Oc1cc(OC(C)=O)c2c(C)cc(=O)oc2c1	53.7*	1.3	-7.7	4.7	-8.6	-20.7
COCCNC(C(=O)Nc1ccc([N+](=O)[O-])cc1Br)c1ccccc1 (stereo unspecified)	-5.3	-4.0	-10.9	12.3	-4.4	.
CCc1ccc(C(C(=O)NC2CCCCC2)N(C(=O)CNC(=O)c2ccco2)c2cccnc2)cc1 (stereo unspecified)	-8.1	.	.	.	-6.2	.
COC(=O)CSc1nc2cc(OC)ccc2n1C	.	-0.1	5.9	-12.1	-6.6	.
O=c1c2cc(Br)ccc2nc(-c2ccc([N+](=O)[O-])cc2)n1O	-4.6	-0.1	-13.2	-4.1	-11.7	.
Cc1ccc(Nc2cc(C)nc(-c3ccccc3O)n2)cc1	6.7	-1.3	-3.2	1.9	-9.2	.
COc1ccc(S(=O)(=O)N2CCC(n3cnc4cc(C(F)(F)F)ccc43)CC2)cc1	74.5*	-5.2	-0.6	-8.1	-7.3	-12.5
Cc1cc(/C=C2\SC(=S)N(Cc3ccco3)C2=O)c(C)n1-c1ccccc1	-5.6	-2.0	-2.3	55.5*	4.6	.
CCOC(=O)c1cccc(NC(=O)CCS(=O)(=O)c2cccc3nsnc23)c1	68.9*	8.8	-10.1	-26.1	-12.1	-15.4
O=C(c1cccc(S(=O)(=O)Nc2cccc(C(F)(F)F)c2)c1)N1CCOCC1	.	0.0	-0.9	-0.5	-10.2	.
O=C(CSc1nnc(CNc2ccccc2)o1)N1CCc2ccccc21	-6.9	36.0*	-1.8	-7.9	-2.9	.
CS(=O)(=O)n1nc(-c2ccc(Cl)cc2)nc1SCc1ccccc1	0.0	3.3	-5.1	87.1*	1.4	.
COc1ccc(-c2cnnc(N/N=C/c3ccc(O)c(O)c3)n2)cc1	52.2*	-4.4	3.2	-5.5	-15.8	-6.0
Cc1ccccc1C(=O)O/N=C(\N)c1ccncc1	-9.5	-2.9	-5.2	-2.7	-8.0	.
Cc1c(C(=O)NC(C(C)C)C(C)C)cccc1[N+](=O)[O-]	-1.7	-4.8	-12.4	4.7	-7.6	.
O=C(NCc1ccco1)C1CCN(C(=O)c2cc3sccc3n2Cc2ccc(F)cc2)CC1	-1.2	14.4	1.0	9.8	-8.2	.
CN(C)/C=C(\c1cnc(Cl)s1)S(=O)(=O)c1ccccc1	-1.6	-0.2	-2.5	-11.2	-0.4	.
O=C(Nc1cccc2cccnc12)c1ccc(Br)o1	-3.0	2.0	12.3	-3.9	-8.4	.
NNC(=O)CNS(=O)(=O)c1ccc([N+](=O)[O-])cc1	-7.6	-1.6	4.7	-9.0	-1.9	.
O=S(=O)(NC(=S)NC1CCCCC1)c1ccccc1	-8.2	-2.9	-8.7	-3.9	-11.5	.
CN(C)c1ccc(/C=C2\SC(=S)N(Nc3ncc(C(F)(F)F)cc3Cl)C2=O)cc1	69.2*	0.1	-2.2	-23.7	-11.2	-8.8
CCOC(=O)c1ccc2c(c1)C1C=CCC1C(C(=O)O)N2 (stereo unspecified)	11.6	47.0*	64.9	83.8*	6.9	.
Cc1cc(/C=C2\SC(=S)N(C)C2=O)c(C)n1-c1cccc(O)c1	.	-0.5	-1.4	24.7	-10.4	.
Cc1ccc(C(=O)Cn2c(NCCO)nc3ccccc32)cc1	53.2*	1.7	-4.7	-2.1	0.6	3.4
Cc1ccc(-n2c3c(cc(C(=O)NCc4ccco4)c2=O)C(=O)CC(C)(C)C3)cc1	-5.9	7.7	-13.1	-15.1	-4.5	.
CC1CCCN(C(=O)c2cccc(S(=O)(=O)Nc3cc(C(F)(F)F)ccc3Cl)c2)C1 (stereo unspecified)	3.3	6.4	89.9*	4.0	-0.7	.
Cc1ccc2cc(C)c3nnc(SCc4ccc(C(=O)O)cc4)n3c2c1C	.	97.0*	-4.6	-6.5	-3.1	.
O=C1CCCc2c1cc(C(=O)NCc1ccco1)c(=O)n2-c1ccccc1	51.6*	-2.2	1.1	2.1	3.2	-16.9
O=C(NCCc1ccccc1)c1ccc2nc(-c3ccco3)c(-c3ccco3)nc2c1	1.1	18.3	17.9	54.6*	-4.1	.
S=c1[nH]nc(-c2ccc3ccccc3n2)o1	-10.3	-2.6	82.3*[fluorescence artefact?]	-2.5	-10.6	.
